Screening data as filed in PubChem BioAssay.
T cruzi growth-1: blocks T. cruzi growth in NIH3T3 culture | AID 624255 | inhibition, % at 8.34 µM | 5.9% of 77,000 active | T. cruzi beta-gal in NIH3T3, GalScreen luminescence, 90 h;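 active = mean inhibition above about 93%, with at least 55% of replicates each passing it, limit read from the data, passing the limit was not always enough; inconclusive = only one of those two conditions holds; inactive = neither condition holds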
IDH1 mut inh: inhibitors of human IDH1 R132H; O75874; 0.18% of 70,000 active; IDH1 R132H reductase, diaphorase/resazurin fluorescence, 60 min; inhibition, % at 10 µM; in the data active = inhibition above about 34%; inconclusive = no clear call, values can overlap the other calls; inactive = below about 11%;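 note: 0% = DMSO and 100% = no enzyme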
Target sequence (O75874 whole entry R132H): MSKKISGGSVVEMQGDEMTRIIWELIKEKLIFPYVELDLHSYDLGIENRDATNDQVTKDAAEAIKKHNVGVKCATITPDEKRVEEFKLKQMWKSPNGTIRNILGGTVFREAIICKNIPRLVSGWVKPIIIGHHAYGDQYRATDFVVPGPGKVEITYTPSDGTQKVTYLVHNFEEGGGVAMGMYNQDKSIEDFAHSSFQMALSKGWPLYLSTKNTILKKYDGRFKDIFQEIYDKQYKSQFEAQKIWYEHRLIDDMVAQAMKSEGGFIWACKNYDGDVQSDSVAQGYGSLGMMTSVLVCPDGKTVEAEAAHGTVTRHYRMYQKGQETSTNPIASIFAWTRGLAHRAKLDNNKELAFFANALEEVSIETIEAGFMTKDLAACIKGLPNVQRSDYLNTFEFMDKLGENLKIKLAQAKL
GASC1 inh: blocks human GASC-1 (KDM4C) demethylase activity; Q9H3R0; GST-KDM4C 2-372, H3K9me3 peptide, LANCE TR-FRET; inhibition, % at 12.5 µM; 0.15% of 96,000 active;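 active = mean replicate inhibition above about 25%, with at least 55% of replicates also reaching it, limit read from the data, passing the limit was not always enough; inconclusive = only one of those two conditions met; inactive = neither condition met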
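System: N-terminal GST-fused human GASC-1 (KDM4C) fragment, residues 2-372; amount: enzyme final amount 10 nM; incubation: reaction 30 min RT, detection step 1 h RT; medium: HEPES buffer, pH 7.5, plus ascorbate; technique: LANCE TR-FRET, Eu antibody, ULight-streptavidin, EDTA, ex 340 nm, em 618/671 nm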
Pf Dd2 inh: P. falciparum Dd2 growth inhibition; AID 1159554; 2.3% of 94,000 active; activity change, % at 10 µM; SYBR Green, 72 h; active compounds read low; in the data active = activity change below about -80%; inconclusive = no clear call, values can overlap the other calls
T cruzi growth-2: Trypanosoma cruzi proliferation inhibition. T. cruzi beta-gal in NIH3T3, GalScreen luminescence, 90 h. inhibition, % at 8.35 µM. 72% of 5,600 active. shares compounds with T cruzi growth-1;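 active = mean replicate inhibition above about 95% and at least 55% of replicates individually reaching it, limit read from the data; inconclusive = only one of the two criteria is met; inactive = neither criterion is met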
T cruzi growth-3: inhibitors of T. cruzi proliferation; shares compounds with T cruzi growth-1; T. cruzi beta-gal in NIH3T3, GalScreen luminescence, 90 h; inhibition, % at 2.09 µM; 21% of 5,600 active; AID 651740;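 active = mean inhibition above about 95%, with at least 55% of replicates also reaching it, limit read from the data; inconclusive = meets just one of the two conditions; inactive = meets neither condition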;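 note: plate controls were neutral control median for no effect and positive control median for full effect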
NIH3T3 tox: cytotoxicity in mouse NIH/3T3 fibroblasts; shares compounds with T cruzi growth-1; NIH/3T3 viability, CellTiter-Glo ATP luminescence, 90 h; cytotoxicity (signal decrease), % at 8.35 µM; 14% of 5,600 active;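 active = mean signal decrease across replicates above about 35% based on untreated-well scatter, with enough replicates individually passing, limit read from the data; inconclusive = no rule stated though some were filed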;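 note: 0% = median of neutral control wells and 100% = median of positive control wells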
3T3 cytotox 2: cytotoxicity in mouse NIH/3T3 fibroblasts; NIH/3T3 viability, CellTiter-Glo ATP luminescence, 90 h; inhibition, % at 24.9 µM; shares compounds with T cruzi growth-1; 56% of 5,600 active;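 active = mean loss of cell viability signal at or above a set limit, and enough replicates individually reaching it; inconclusive = meets only the mean limit or only the replicate share; inactive = meets neither condition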;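 note: 0% = median of neutral control wells and 100% = median of positive control wells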
* marks the source's active call; other numbers are inactive results; u = inconclusive; x = not tested or not shown. Sampled rows, rich in hits. Any-hit rate of the full collection: about 5.9%.

SMILES	T cruzi growth-1	IDH1 mut inh	GASC1 inh	Pf Dd2 inh	T cruzi growth-2	T cruzi growth-3	NIH3T3 tox	3T3 cytotox 2
C[C@@H]1CCCCO[C@H](CN(C)C(=O)Nc2cccc3ccccc23)[C@@H](C)CN([C@H](C)CO)C(=O)c2cc(NC(=O)Nc3cccc4ccccc34)ccc2O1	8	-4	1	-48	x	x	x	x
CCCCC/C=C/C=C/C(O)CCCCCCCC(=O)O (stereo not given)	x	9	x	x	x	x	x	x
COc1ccc(S(=O)(=O)Nc2ccc3c(c2)CC(=O)N([C@H](C)CO)C[C@H](C)[C@@H](CN(C)S(=O)(=O)c2ccc(OC)cc2)O3)cc1	9	-3	7	-49	x	x	x	x
O=C(CSc1ncccn1)Nc1ccc(I)cc1	x	0	x	x	x	x	x	x
COc1cccc(C#Cc2ccc3c(c2)O[C@@H](CN(C)S(=O)(=O)c2ccccc2F)[C@H](C)CN([C@@H](C)CO)S3(=O)=O)c1	123*	1	-2	-72	109*	98*	23	42*
COCC#Cc1ccc([C@H]2[C@@H](CO)N3CCCCN(C(=O)NC4CCCC4)C[C@H]23)cc1	76	x	1	-4	x	x	x	x
C[C@H](CO)N1C[C@H](C)[C@H](CN(C)S(=O)(=O)c2ccc(C#N)cc2)Oc2ncc(-c3cc4ccccc4o3)cc2C1=O	60	0	-2	-18	x	x	x	x
COC(=O)c1ccc(Cl)c(NC(=O)C(C)N(c2ccc(C)cc2)S(C)(=O)=O)c1 (stereo not given)	x	-1	x	x	x	x	x	x
C[C@@H]1CN([C@@H](C)CO)C(=O)CCCn2nncc2CO[C@@H]1CN(C)Cc1ccc(C(=O)O)cc1	x	x	0	14	x	x	x	x
CC(C)CC#Cc1ccc2c(c1)O[C@@H](CN(C)Cc1ccccc1F)[C@H](C)CN([C@@H](C)CO)S2(=O)=O	56	-2	1	-68	x	x	x	x
Cc1ccc(OCC(=O)Nc2ccccc2C(=O)Nc2ccccc2)c(Br)c1	x	0	x	x	x	x	x	x
CCn1c(SCC(=O)Nc2ccc(Cl)cc2C)nnc1-c1ccc(Cl)cc1	x	0	x	x	x	x	x	x
C/C(=C\CC[C@@H](C)[C@H]1CC(O)[C@@]2(C)C3CC[C@H]4C(C)(C)[C@@H](O[C@@H]5OC(COC6OC(CO)C(O)C(O)C6O)C(O)C(O)C5O)CC[C@@]45C[C@@]35CC(O)[C@]12C)C(=O)OC1OC(CO)C(O)C1O (stereo not given in full)	x	-1	x	x	x	x	x	x
Cc1ccc(S(=O)(=O)Nc2ccc3c(c2)C(=O)N([C@@H](C)CO)C[C@H](C)[C@@H](CN(C)S(=O)(=O)c2ccc(C)cc2)OCCCC[C@H](C)O3)cc1	106*	x	-1	-76	108*	85	-19	-17
Cc1cc(C)cc(N(CC(=O)O)S(=O)(=O)c2ccccc2)c1	x	0	x	x	x	x	x	x
C[C@@H]1CN([C@@H](C)CO)C(=O)c2cc(NS(=O)(=O)c3ccc(F)cc3)ccc2O[C@@H](C)CCCCO[C@H]1CN(C)S(=O)(=O)c1ccc(F)cc1	113*	-3	1	-47	107*	56	6	-1
CC(=O)O[C@H]1[C@H](Oc2cc(O)cc(O)c2C(=O)c2cc(O)cc(O)c2)O[C@H](CO)[C@@H](OC(=O)c2ccccc2)[C@@H]1O	x	-1	x	x	x	x	x	x
CC(C)CC#Cc1ccc2c(c1)O[C@H](CN(C)C(=O)C1CCCCC1)[C@@H](C)CN([C@H](C)CO)S2(=O)=O	118*	0	12	-39	106*	107*	13	105*
CN1C(=O)c2cc(NC(=O)C3CC3)ccc2OC[C@@H]2O[C@H](CC(=O)NCCN3CCCC3)CC[C@@H]21	u	x	0	2	72	88	7	-6
O=C(C[C@@H]1CC[C@@H]2[C@H](COC[C@@H](O)CN2S(=O)(=O)c2cccc(Cl)c2)O1)Nc1ccc(-c2ccccc2)cc1	108*	x	-1	-10	98*	u	34	70*
C[C@@H]1CN([C@@H](C)CO)C(=O)c2cc(NC(=O)Nc3cccc4ccccc34)ccc2O[C@@H](C)CCCCO[C@H]1CN(C)Cc1ccc(C(F)(F)F)cc1	u	-11	0	-52	109*	117*	29	11
Cc1ccc(S(=O)(=O)N2C[C@@H](O)COC[C@H]3O[C@@H](CC(=O)N[C@H]4CCN(Cc5ccccc5)C4)CC[C@@H]32)cc1	99*	x	-1	-32	106*	81	11	14
CN(C)CC#Cc1cccc(-c2nc(C(=O)NCc3ccc4c(c3)OCO4)cc3c2[C@@H](CCO)N(S(=O)C(C)(C)C)C3)c1 (stereo not given in full)	112*	x	x	x	110*	108*	6	21
C[C@H](O)C#Cc1ccc([C@@H]2[C@@H](CO)N3CCCCN(S(=O)(=O)Cc4ccccc4)C[C@@H]23)cc1	54	x	1	-40	x	x	x	x
C[C@H](CO)N1C[C@H](C)[C@@H](CN(C)Cc2ccccc2)Oc2cc(C3=CCCC3)ccc2S1(=O)=O	93	-4	-1	-46	x	x	x	x
SMILES	T cruzi growth-1	IDH1 mut inh	GASC1 inh	Pf Dd2 inh	T cruzi growth-2	T cruzi growth-3	NIH3T3 tox	3T3 cytotox 2
C[C@@H]1CN([C@@H](C)CO)S(=O)(=O)c2ccc(-c3ccc(F)cc3)cc2O[C@@H]1CN(C)C(=O)Nc1ccc(F)cc1	123*	x	2	-24	111*	63	24	62*
C[C@@H]1CN([C@@H](C)CO)S(=O)(=O)c2ccc(C3=CCCC3)cc2O[C@H]1CN(C)Cc1ccncc1	114*	x	5	-65	97*	102*	50*	102*
CN1C(=O)c2cc(NC(=O)c3ccc(C(F)(F)F)cc3)ccc2OC[C@H]2O[C@H](CC(=O)NC3Cc4ccccc4C3)CC[C@H]21	77	x	-2	-27	x	x	x	x
Cc1ccccc1-c1ccc([C@@H]2[C@H](CO)N3CCCCN(C(=O)NC4CCCC4)C[C@@H]23)cc1	118*	x	1	-32	106*	90	25	105*
COc1ccccc1C#Cc1ccc2c(c1)[C@H]1[C@H](CCN1C(=O)c1cccc(F)c1)[C@H](CO)N2	u	x	-1	-74	101*	87	33	104*
CN(C)C(=O)c1cccc(-c2ccc3c(c2)[C@@H]2[C@@H](CCN2S(=O)(=O)c2ccccc2)[C@H](CO)N3)c1	112*	x	0	-11	97*	80	23	23
CC(C)CC#Cc1ccc2c(c1)O[C@H](CN(C)S(=O)(=O)c1cccc(F)c1)[C@H](C)CN([C@@H](C)CO)S2(=O)=O	118*	8	-3	-54	88	100*	13	60*
COc1ccc(Cl)cc1NC1=NC2CS(=O)(=O)CC2S1 (stereo not given)	x	0	x	x	x	x	x	x
CCCC#Cc1ccc([C@@H]2[C@@H](CO)N3CCCCN(C(=O)c4ccc5c(c4)OCO5)C[C@@H]23)cc1	122*	x	-1	-9	107*	76	38*	102*
C[C@H](CO)N1C[C@H](C)[C@@H](CN(C)C)OCCCC[C@H](C)Oc2ccc(NC(=O)c3ccncc3)cc2C1=O	3	2	0	x	x	x	x	x
